Measurements published in ChEMBL document CHEMBL1158496, “Design and synthesis of 2-(3-benzo[b]thienyl)-6,7-methylenedioxyquinolin-4-one analogues as potent antitumor agents that inhibit tubulin assembly” (J Med Chem, 2009).
pIC50: −log10 of the molar value. Active and inactive are the calls of the source. No cut-off for these calls is given here.

Key:
[1] = Displacement of [3H]colchicine from tubulin at 1 uM […]
Procedure, shortened: (§1)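 Tubulin (1.0 μM) incubated 10 min at 37 °C with 5.0 μM [3H]colchicine and inhibitor at 1.0 or 5.0 μM. At this time roughly 40–60% of maximal colchicine binding has occurred. Inhibition of radiolabel binding measured.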

[2] = Cytotoxicity against human Hep3B cells by MTT assay; assay type: functional, cell-based, Hep 3B2
Procedure, shortened: (§2)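 After compound treatment, cells washed once with PBS and incubated 2 h with MTT. Formazan dissolved in DMSO, absorbance read at 570 nm.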

HL-60 = experiment: Cytotoxicity against human HL60 cells by MTT assay; assay type: functional, cell-based; procedure, shortened: as §2
[3] = Inhibition of tubulin polymerization
Procedure, shortened: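 Turbidimetric assembly assay. Tubulin 1.0 mg/mL (10 μM) preincubated 15 min at 30 °C with varying drug concentrations, without GTP. Samples then chilled, 0.4 mM GTP added, and turbidity followed for 20 min at 30 °C after a temperature jump from 0 °C.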

[4] = Displacement of [3H]colchicine from tubulin at 5 uM by turbidimetry; procedure, shortened: as §1
DU-145 = experiment: Cytotoxicity against human DU145 cells by SRB assay; assay type: functional, cell-based
Procedure, shortened: (§3)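 Cells exposed to compound or DMSO for the stated periods, fixed with 10% TCA, then stained with 0.4% (w/v) SRB in 1% acetic acid. Unbound dye removed with 1% acetic acid, bound dye dissolved in 10 mM Trizma base, absorbance read at 515 nm.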

KB = experiment: Cytotoxicity against human KB cells by SRB assay; assay type: functional, cell-based; procedure, shortened: as §3
A549 = experiment: Cytotoxicity against human A549 cells by SRB assay; assay type: functional, cell-based; procedure, shortened: as §3
HCT-116 = experiment: Cytotoxicity against human HCT116 cells by MTT assay; assay type: functional, cell-based; procedure, shortened: as §2
[5] = Cytotoxicity against human KBVIN cells by SRB assay; assay type: functional, cell-based; procedure, shortened: as §3
SK-MEL-5 = experiment: Cytotoxicity against human SK-MEL-5 cells; assay type: functional, cell-based
SF-539 = experiment: Cytotoxicity against human SF539 cells; assay type: functional, cell-based
SNB-75 = experiment: Cytotoxicity against human SNB75 cells; assay type: functional, cell-based
IGROV-1 = experiment: Cytotoxicity against human IGROV1 cells; assay type: functional, cell-based
OVCAR-3 [6] = experiment: Cytotoxicity against human OVCAR-3 cells; assay type: functional, cell-based
HCC 2998 = experiment: Cytotoxicity against human HCC2998 cells; assay type: functional, cell-based
KM12 = experiment: Cytotoxicity against human KM12 cells; assay type: functional, cell-based
OVCAR-3 [7] = experiment: Antitumor activity against human OVCAR-3 cells xenografted in nude mouse dosed as ip once weekly for three courses; assay type: functional
OVCAR-3 [8] = experiment: Antitumor activity against human OVCAR-3 cells xenografted in nude mouse assessed as life span extension at 134 mg/kg, ip once weekly for three courses; assay type: functional; details: route intraperitoneal
OVCAR-3 [9] = experiment: Antitumor activity against human OVCAR-3 cells xenografted in nude mouse assessed as life span extension at 79 mg/kg, ip once weekly for three courses; assay type: functional; details: route intraperitoneal
OVCAR-3 [10] = experiment: Antitumor activity against human OVCAR-3 cells xenografted in nude mouse assessed as life span extension at 200 mg/kg, ip once weekly for three courses; assay type: functional; details: route intraperitoneal

SMILES	pIC50 [2]	pIC50 (HL-60)	pIC50 [3]	pIC50 (DU-145)	pIC50 (KB)	pIC50 (A549)	pIC50 (HCT-116)	pIC50 [5]	also measured
O=c1cc(-c2csc3ccccc23)[nH]c2cc3c(cc12)OCO3	7.22	6.77	6.12	< 6.60	< 6.60	< 6.60	6.85	< 6.60	Activity [1]: 25%; Activity [4]: 61%
O=c1cc(-c2ccc3ccccc3c2)[nH]c2cc3c(cc12)OCO3	< 6.00	6.30	< 4.40	< 6.00	< 6.00	< 6.00	< 6.00	< 6.00	
Cc1c(-c2cccc3ccccc23)c(=O)[nH]c2cc3c(cc12)OCO3	5.37	< 5.00					< 5.00		
O=c1cc(-c2coc3ccccc23)[nH]c2cc3c(cc12)OCO3	7.05	7.52	6.24	5.73	5.98	5.53	7.30	6.23	Activity (SK-MEL-5): Active; Activity [1]: 39%; Activity (SF-539): Active; Activity (SNB-75): Active; Activity (IGROV-1): Active; Activity [4]: 51%; Activity (OVCAR-3 [6]): Active; Activity (HCC 2998): Active; Activity (KM12): Active
O=c1cc(-c2cccc3cc4ccccc4cc23)[nH]c2cc3c(cc12)OCO3	5.66	6.28	< 4.40				5.80		
O=c1cc(-c2cc3ccccc3s2)[nH]c2cc3c(cc12)OCO3	< 6.00	< 6.00		< 6.00	< 6.00	< 6.00	< 6.00	< 6.00	
O=c1cc(-c2cnc3ccccc3c2)[nH]c2cc3c(cc12)OCO3	< 7.00	< 7.00	< 5.40	< 7.00	< 7.00	< 7.00	< 7.00	< 7.00	
O=c1cc(-c2ccc3ccccc3n2)[nH]c2cc3c(cc12)OCO3	< 5.30	< 5.30	< 4.40	< 5.30	< 5.30	< 5.30	< 5.30	< 5.30	
O=c1cc(-c2cccc3ncccc23)[nH]c2cc3c(cc12)OCO3	< 5.00	< 5.00	4.57	< 5.00	< 5.00	< 5.00	< 5.00	< 5.00	
Cc1cnc2nc(-c3csc4ccccc34)cc(O)c2c1			6.43						
O=c1cc(-c2cc3ccccc3o2)[nH]c2cc3c(cc12)OCO3	< 6.00	< 6.00	< 5.40	< 6.00	< 6.00	< 6.00	< 6.00	< 6.00	
COc1cccc(-c2cc(O)c3cc(N4CCCC4)ccc3n2)c1									MTD (OVCAR-3 [7]): 25 mg/kg
O=c1cc(-c2cccc3ccccc23)[nH]c2cc3c(cc12)OCO3	7.15	7.15	6.19	6.89	6.89	6.89	7.15	6.72	Activity [1]: 33%; Activity [4]: 67%
O=c1cc(-c2ccccc2F)[nH]c2cc3c(cc12)OCO3									Activity (OVCAR-3 [8]): 133%; Activity (OVCAR-3 [9]): 79%; Activity (OVCAR-3 [10]): 124%; MTD (OVCAR-3 [7]): >200 mg/kg
COc1ccc(/C=C\c2cc(OC)c(OC)c(OC)c2)cc1O									Activity [1]: 91%
O=c1cc(-c2ccnc3ccccc23)[nH]c2cc3c(cc12)OCO3	< 5.30	< 5.30	< 4.40	< 5.30	< 5.30	< 5.30	< 5.30	< 5.30	
